Measurements from different studies.
Target: Cannabinoid receptor 2 (CNR2, Homo sapiens, UniProt P34972)

Structure (SMILES)	observed	action	method	notes	quantity	result
CCOC(=O)C(CC)(CCCSCCOCCOCCOCCNC(=O)OC(C)(C)C)NC(=O)c1ccc(C2CC2)c(Cc2ccc(F)cc2)n1 (stereo not drawn)	cAMP	agonist			EC50	10 nM
CC1(C)C(C(=O)c2cn(CCCCCF)c3ccccc23)C1(C)C	GTPγS binding	agonist	radiometric	cell membranes	EC50	145 nM
C[C@H]1CC[C@H]2[C@H](C1)c1c(O)cc(-c3csc4ccccc34)cc1OC2(C)C	GTPγS binding	agonist	radiometric	cell membranes	EC50	16000 nM
CCCCCn1cc(C(=O)C2C(C)(C)C2(C)C)c2ccccc21	GTPγS binding	agonist	radiometric	cell membranes	EC50	334 nM
Cc1nc([C@@](C)(CC2CC2)NC(=O)c2cc(OCC(F)(F)F)c(C3CC3)cn2)no1	cAMP	agonist			EC50	8 nM
COc1ccc(-c2cnc3c(c2)cc(C(=O)NC2CCC(C)CC2)c(=O)n3CCN2CCOCC2)cc1 (stereo not drawn)	ligand displacement		radioligand		IC50	5.56 nM
NC(=O)[C@@H]1CC(F)(F)CN1C(=O)c1ccc(N2CC(F)(F)C2)c(OCC2CC2)n1	cAMP	agonist			EC50	3 nM
CC1CCC(NC(=O)c2cc3cc(Br)cnc3n(CCN3CCOCC3)c2=O)CC1 (stereo not drawn)	ligand displacement		radioligand		IC50	4.95 nM
CCOC(=O)[C@](CC)(CCC[S+]([O-])CCOCCOCCNC(=O)OC(C)(C)C)NC(=O)c1ccc(C2CC2)c(Cc2ccc(F)cc2)n1 (stereo partly drawn)	cAMP	agonist			EC50	7.9 nM
